Screening results (PubChem)
NPY-Y2 PAM-ag: human NPY-Y2 potentiation or agonism, primary screen | P49146 | cells expressing NPY-Y2, potentiator/agonist read-out | activation, % at 3.6 µM | 220,000 compounds, 0.45% hits | AID 1359; in the data active = activation above about 27%;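 also: cells stimulated with NPY near EC25 plus isoproterenol at EC100; 0% = vehicle plus submaximal agonist and 100% = vehicle plus saturating agonist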
NPY-Y1 PAM-ag: potentiates or activates human NPY-Y1 receptor | 220,000 compounds, 0.37% hits | activation, % at 3.6 µM | NPY-Y1 expressing cells, potentiator/agonist activation | AID 1304; in the data active = activation above about 33%, passing the limit was not always enough;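 also: cells stimulated with NPY at EC10 then isoproterenol at EC100; 0% = low agonist plus stimulus and 100% = saturating agonist plus stimulus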
Target sequence (P25929 whole entry, looked up): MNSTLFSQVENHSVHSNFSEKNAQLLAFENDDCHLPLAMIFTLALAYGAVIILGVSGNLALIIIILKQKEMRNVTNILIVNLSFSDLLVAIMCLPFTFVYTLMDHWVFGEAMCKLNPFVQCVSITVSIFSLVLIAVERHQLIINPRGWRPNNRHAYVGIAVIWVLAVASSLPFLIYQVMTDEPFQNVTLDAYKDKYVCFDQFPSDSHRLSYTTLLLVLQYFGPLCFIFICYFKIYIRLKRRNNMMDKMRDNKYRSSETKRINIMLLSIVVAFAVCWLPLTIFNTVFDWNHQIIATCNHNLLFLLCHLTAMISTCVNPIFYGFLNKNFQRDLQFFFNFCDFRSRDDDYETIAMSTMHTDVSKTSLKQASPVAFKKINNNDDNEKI
S1P4 antagonist: human S1P4 receptor antagonism; inhibition, % at 4.98 µM; AID 1510; 220,000 compounds, 0.26% hits; S1P4-expressing cells, antagonist mode, reporter read-out; O95977; in the data active = inhibition above about 29%;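 also: 0% = wells stimulated with agonist and 100% = vehicle wells without agonist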
NPY-Y2 antag: blocks the human neuropeptide Y Y2 receptor; inhibition, % at 2.7 µM; P49146; NPY-Y2 expressing cells, antagonist mode; 140,000 compounds, 0.99% hits; in the data active = inhibition above about 17%;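 also: 0% = vehicle with agonist challenge and 100% = reference antagonist with challenge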
NPY-Y1 antag: blocks the human neuropeptide Y Y1 receptor; HEK293-CNG Y1 cells, membrane potential fluorescence; NPY at EC95, then isoproterenol; P25929; inhibition, % at 3.6 µM; AID 1040; 200,000 compounds, 1% hits;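 active = inhibition above the campaign mean inhibition of all tested compounds plus 3 SD, cut at about 20% in these data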;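 also: 0% = DMSO wells given NPY plus isoproterenol and 100% = isoproterenol alone without NPY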
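System: HEK293 cells with Y1 receptor plus CNG channel / Probe or stimulus: NPY 25 nM then isoproterenol 1 µM plus Ro 20-1724 25 µM / Compound: one concentration, 3.6 µM, in 0.4% DMSO / Schedule: compound incubation 1 h at room temperature, readout 45 min post-stimulation / Measured by: membrane potential fluorescence / Read-out: % inhibition of NPY effect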
S1P4 agonist: activates the human S1P4 receptor | O95977 | S1P4-expressing cell line, agonist reporter assay | activation, % at 4.98 µM | 220,000 compounds, 0.35% hits; in the data active = activation above about 11%;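 also: 0% = DMSO vehicle and 100% = reference agonist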
NPY-Y2 confirm: confirmation of human NPY-Y2 receptor potentiators or agonists. shares compounds with NPY-Y2 PAM-ag. cell-based NPY-Y2 potentiator/agonist assay. activation, % at 3.6 µM. 450 compounds, 20% hits; in the data active = activation above about 33%
NPY-Y1 counter: potentiates or activates NPY-Y1, counter-screen for NPY-Y2 hits | 450 compounds, 20% hits | activation, % at 3.6 µM | Y1 HEK293-CNG cells, membrane potential fluorescence | shares compounds with NPY-Y2 PAM-ag | AID 1651; in the data active = activation above about 45%;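 also: cells stimulated with submaximal NPY then isoproterenol with phosphodiesterase inhibitor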
NPY-Y1 agonist 2: counter-screen for NPY-Y2 potentiators: agonists of human NPY-Y1. shares compounds with NPY-Y2 PAM-ag. HEK293 Y1-CNGC, membrane potential fluorescence, agonism. activation, % at 3.6 µM. 450 compounds, 37% hits. AID 1702;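 active = activation above the mean of DMSO-only control wells plus 3 SD, cut at about 18% in these data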;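 also: cells stimulated with 1 µM isoproterenol plus the PDE inhibitor Ro 20-1724; 0% = isoproterenol with DMSO and no NPY and 100% = 40 nM NPY; Y1 agonists lower the membrane potential dye signal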
CNGC inhibitor: counter-screen for NPY-Y2 potentiators: inhibitors of CNG channel activity. shares compounds with NPY-Y2 PAM-ag. HEK293-CNG parental, isoproterenol cAMP, membrane potential fluorescence. inhibition, % at 3.6 µM. 450 compounds, 32% hits;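 active = inhibition above the control-well mean plus 3 SD of those wells, cut at about 22% in these data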;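 also: 0% = DMSO with isoproterenol and 100% = DMSO without isoproterenol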
NPY-Y2 ag 2: counter-screen for NPY-Y2 potentiators: agonists of human NPY-Y2 | shares compounds with NPY-Y2 PAM-ag | HEK293 Y2/CNGC cells, membrane potential fluorescence, agonist mode | activation, % at 3.6 µM | 450 compounds, 56% hits | AID 1710;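 active = activation above the mean of solvent-only control wells plus 3 SD, cut at about 10% in these data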;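 also: cells stimulated by isoproterenol with no NPY added so direct agonism is tested; 0% = DMSO with isoproterenol alone and 100% = NPY at EC100 plus isoproterenol; agonism lowers probe fluorescence through less cAMP and CNG channel opening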
* = called active by the depositor; . = no result shown. Only some compounds are listed: those with a hit (about 2.4% of all), similar ones and a draw of the others.

SMILES	NPY-Y2 PAM-ag	NPY-Y1 PAM-ag	S1P4 antagonist	NPY-Y2 antag	NPY-Y1 antag	S1P4 agonist	NPY-Y2 confirm	NPY-Y1 counter	NPY-Y1 agonist 2	CNGC inhibitor	NPY-Y2 ag 2
COC(=O)c1ccc(NC(=O)CSc2nnc(C(C)NC(=O)c3ccccc3Cl)n2C)cc1 (configuration not stated)	37*	33	0	-4	-1	0	10	16	17	10	28*
CC(=O)c1ccc(NC(=O)COC(=O)c2ccccc2N=Nc2ccc(N(C)C)cc2)cc1	44*	33	-1	-6	-3	-2	48*	62*	50*	44*	41*
COc1ccc2nc(N(CCN(C)C)C(=O)/C=C/c3cccs3)sc2c1	25	22	-20	.	12	1	.	.	.	.	.
CCc1ccc2[nH]c(C(=O)Nc3ccc4c(c3)OCO4)cc2c1	-7	-5	0	.	.	2	.	.	.	.	.
OCCC1CN(Cc2nc3ccc(F)cc3[nH]2)CCN1C1CCCC1 (configuration not stated)	-28	-5	-3	.	.	2	.	.	.	.	.
CN(C)/C=C/C(=O)c1ncc(C(F)(F)F)cc1Cl	28*	2	-15	.	-2	3	-3	3	-8	-10	-2
CC(C)COc1ccc(/C(O)=C2/C(=O)C(=O)N(CCN(C)C)C2c2ccncc2)cc1 (configuration not stated)	3	3	-11	1	6	0	.	.	.	.	.
NC(=NCCc1c[nH]c2ccccc12)NC(=O)c1ccc(Cl)cc1	28*	27	-5	.	-1	0	26	30	39*	37*	42*
CCOC(=O)c1c(NC(=O)Cc2cccs2)sc(C(=O)NC2CCCC2)c1C	-7	-8	4	1	3	-1	.	.	.	.	.
Cc1ccnc(NC(=O)CCC(=O)N(CC(=O)NC2CCCCC2)Cc2cccs2)c1	-9	16	8	.	-1	-2	.	.	.	.	.
O=C(NCc1ccco1)c1cc([N+](=O)[O-])ccc1N1CCCCC1	-2	-7	10	6	17	1	.	.	.	.	.
O=C(OCC(=O)c1c[nH]c2ccccc12)c1cc(Br)ccc1O	10	4	-10	.	-5	1	.	.	.	.	.
N=c1c(-c2nc3ccccc3[nH]2)cc(C(=O)c2ccco2)nn1-c1ccccc1	38*	12	4	-1	-1	2	83*	108*	80*	73*	80*
Cc1cc(N/C(=N/S(=O)(=O)c2ccc(F)cc2)c2ccccc2)n(-c2ccccc2)n1	28*	-9	3	.	0	1	-3	-17	-27	-23	-15
Nc1sc(-c2ccccc2)cc1-c1n[nH]c(=S)n1C1CCCCC1	102*	1	-11	.	.	0	19	19	10	17	25*
CCC(=O)Nc1nonc1-c1nc2ccccc2n1CCC(C)C	-14	-19	-1	13	9	0	.	.	.	.	.
O=S(=O)(c1cnc(Cl)c(Cl)c1)N1CCc2ccccc21	42*	31	0	.	.	1	21	17	11	32*	23*
CCc1c(C)c(C#N)c2nc3ccccc3n2c1N(C)C	101*	-10	9	0	7	0	-14	-16	-29	-27	-16
Cc1c([N+](=O)[O-])c(C(=O)Sc2ccc(Br)cc2)nn1C	44*	43	27	.	.	3	9	15	1	5	16*
